Rows were chosen to be rich in hits. Some 3.7% of all compounds tested hit in one or more screens of this group.
UPR XBP1 act: adaptive UPR (XBP1) activation. 0.33% of 330,000 active. activation, % at 20 µM. CHO-XBP1 luciferase reporter, IRE1-XBP1 UPR activation, luminescence; percent of tunicamycin response, DMSO as zero. AID 463104;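 active means versus positive control, 20 µM dose yields 30% or more activation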;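 further: 100% = tunicamycin at 10 µg/mL and 0% = DMSO only wells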
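assay system = CHO-XBP1 luciferase reporter cells | amount = 1000 cells/well | buffer or medium = F12 plus 10% FBS | compound dosing = single point, 20 µM final compound, 1% DMSO | incubation = 16-18 h cell attachment at 37 °C, then 6 h compound exposure | detection = Steady-Glo luminescence read | controls = tunicamycin 10 µg/mL and vehicle-only wells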
CHOP UPR activ: apoptotic UPR (CHOP) activation; 0.34% of 330,000 active; CHO-CHOP luciferase reporter, luminescence; percent of tunicamycin response over DMSO baseline; AID 449763; activation, % at 10 µM;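 active means at 10 µM dose, activation of 40% or more, normalized to positive control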;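 further: 100% = tunicamycin at 10 µg/mL and 0% = DMSO alone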
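Test system: CHO-CHOP cells, stable luciferase reporter of PERK-eIF2a-CHOP signalling | Quantity: 500 CHO-CHOP cells per well | Buffer or medium: F12 plus 10% serum | Compound dosing: 10 µM single point, 0.5% DMSO | Schedule: 6 h compound treatment, 37 °C | Signal: Luciferase luminescence | Control set: Tunicamycin high control, DMSO low control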
Mdm2 MdmX PPI: inhibitors of human Mdm2/MdmX interaction; AID 485346; inhibition, % at 8 µM; O15151+Q00987; SaOS-2 split-luciferase Mdm2/MdmX complementation, luminescence; 3% of 330,000 active;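 active means inhibition of at least 50% at 8 µM in the primary screen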
Dynein transport: blocks dynein driven cargo transport along microtubules. z-score, hits read low. AID 1381. 0.47% of 220,000 active. 3617.4 mouse cells, GR-EGFP nuclear translocation imaging; test concentration mostly 20 µM; stimulated with dexamethasone, 1 µM; active compounds read low;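 active means plate z-score of nuclear minus cytoplasmic receptor signal below a set negative limit, without overly bright fluorescence or cell loss, cut at about -3.5 in these data, passing the limit was not always enough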;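 further: z-score of nuclear minus cytoplasmic ring GR-EGFP intensity difference per well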
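Also added – dexamethasone, 1.0 µM final · Buffer or medium – tet-free, stripped-serum medium · Schedule – induction 48 h, compound 1 h, agonist 30 min · Detection – formaldehyde fixation, Hoechst nuclear stain, 10x automated fluorescence imaging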
Beta2AR agonist: activates human beta-2 adrenergic receptor causing internalization; P07550; Am2.2-beta2AR cells, FAP receptor internalization, flow cytometry; response, % (no concentration beside the values); 0.43% of 340,000 active;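 active means response above a set limit, near 3 SD of response in nonfluorescent compounds, cut at about 42% in these data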
Target sequence (P07550 whole entry, looked up): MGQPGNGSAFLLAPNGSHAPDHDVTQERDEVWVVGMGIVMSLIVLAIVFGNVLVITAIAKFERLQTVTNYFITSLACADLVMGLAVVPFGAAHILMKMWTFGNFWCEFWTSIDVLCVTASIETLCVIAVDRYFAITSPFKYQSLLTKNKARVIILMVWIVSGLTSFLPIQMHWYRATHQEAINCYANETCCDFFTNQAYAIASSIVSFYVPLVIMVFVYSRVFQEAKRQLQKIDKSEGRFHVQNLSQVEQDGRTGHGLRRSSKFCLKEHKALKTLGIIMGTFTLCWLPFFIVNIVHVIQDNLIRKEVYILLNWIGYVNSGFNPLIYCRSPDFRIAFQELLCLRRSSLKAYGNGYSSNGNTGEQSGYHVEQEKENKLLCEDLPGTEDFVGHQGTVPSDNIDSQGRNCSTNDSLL
MDM2 E3 inh: Mdm2 E3 ligase (human) inhibition; cell-based MDM2 ubiquitination luciferase reporter, 2 h; 0 = plate control, 100 = twice control, blank-subtracted; signal enhancement, % at 5 µM; 0.11% of 210,000 active; AID 1230;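 active means signal enhancement of 30% or more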;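 further: luminescence tracks abundance of the self-degrading MDM2-luciferase fusion protein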
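Material: stable MDM2–luciferase fusion reporter cells / Quantity: 2000 cells/well / Dosing: single 5 µM compound dose, 0.2% final DMSO / Buffer or medium: DMEM / Schedule: 4 h cell settling then 2 h compound exposure, 37 °C / Detection: luminescence with SteadyLite reagent, 15 min at room temperature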
Mdm2-MdmX conf: human Mdm2/MdmX binding inhibition, confirmed. shares compounds with Mdm2 MdmX PPI. luminescent assay. inhibition, % at 8 µM. 55% of 10,000 active; in the data active means inhibition above about 40%
Full FLuc ctr: inhibits full-length luciferase, flagging false Mdm2/MdmX hits; AID 504607; SaOS-2 full-length luciferase counterscreen, luminescence; inhibition, % at 8 µM; 77% of 6,200 active; shares compounds with Mdm2 MdmX PPI;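 active means mean inhibition at 8 µM reaching about 37%, which flags the compound as non-specific, limit read from the data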;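 further: p53-null SaOS-2 cells with luciferase driven by a doxycycline-inducible promoter; compound on cells about two nights before reading with doxycycline added after day one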
* = called active by the depositor.

`O=C(Nc1nc2cc(Cl)ccc2s1)C1CCCN(S(=O)(=O)c2cccc3cccnc23)C1` (centres undefined) gave UPR XBP1 act 1.2, CHOP UPR activ 2.2, Mdm2 MdmX PPI 57.8*, Dynein transport -0.354, Beta2AR agonist -7.9, MDM2 E3 inh -6.5 and Mdm2-MdmX conf 6.7.
For COc1cc(/C=C(\C#N)c2nc(-c3cc4ccccc4oc3=O)cs2)ccc1O the results were UPR XBP1 act 3.5, CHOP UPR activ 1.7, Mdm2 MdmX PPI 58.1*, Dynein transport -1.17, Beta2AR agonist -93.4, MDM2 E3 inh -7.0 and Mdm2-MdmX conf 13.0.
`CCCCN(CC)CCCNC(=O)c1cc2c(=O)n(CC)c3ccccc3c2s1` gave UPR XBP1 act -2.2, CHOP UPR activ 2.3, Mdm2 MdmX PPI 79.5*, Beta2AR agonist 14.2, Mdm2-MdmX conf 59.8* and Full FLuc ctr 54.9*.
Screening COc1ccccc1CCNC(C)CCc1ccc(O)cc1 (centres undefined) returned UPR XBP1 act -3.2, CHOP UPR activ 0.6, Mdm2 MdmX PPI 10.7 and Beta2AR agonist 2.4.
CCN1CCN(CCNC(=O)c2ccc3nc(-c4cccc(C)c4)c(-c4cccc(C)c4)nc3c2)CC1 was read as UPR XBP1 act 14.4, CHOP UPR activ 2.2, Mdm2 MdmX PPI 100.2*, Beta2AR agonist 11.1, Mdm2-MdmX conf 59.4* and Full FLuc ctr 16.3.
CCCC(=O)Nc1nc2ccc(NC(=O)c3ccccc3F)cc2s1 was read as UPR XBP1 act 6.1, CHOP UPR activ 3.6, Mdm2 MdmX PPI 54.9*, Dynein transport 0.907, Beta2AR agonist -8.2, MDM2 E3 inh -7.2, Mdm2-MdmX conf 55.5* and Full FLuc ctr 73.7*.
Screening CCCc1cc(C(=O)O)c2ccccc2n1 returned UPR XBP1 act -1.1, CHOP UPR activ 1.3, Mdm2 MdmX PPI 17.3, Dynein transport -0.283, Beta2AR agonist 2.0 and MDM2 E3 inh -10.9.
CCN1C(=O)[C@H]2[C@@H](c3ccc(-c4ccc(Cl)c(Cl)c4)c(OC)c3)N3CCCC[C@@]3(C(=O)OC)[C@H]2C1=O was read as UPR XBP1 act -3.6, CHOP UPR activ 0.6, Mdm2 MdmX PPI 65.8*, Beta2AR agonist 5.7 and Mdm2-MdmX conf 12.9.
Cc1ccc(C)c(S(=O)(=O)N2CCN(C(=O)c3cccn3C)CC2)c1 was read as UPR XBP1 act -1.8, CHOP UPR activ 2.5, Mdm2 MdmX PPI 21.6 and Beta2AR agonist -3.0.
Screening COc1ccc(S(=O)Cc2ccc(C(=O)N3CCN(c4cccc(C)c4C)CC3)o2)cc1 (centres undefined) returned UPR XBP1 act -6.9, CHOP UPR activ 1.2, Mdm2 MdmX PPI 50.3*, Beta2AR agonist -2.5, Mdm2-MdmX conf 55.0* and Full FLuc ctr 36.1*.
`COc1ccc(NC(=O)c2cc3c([nH]c4ccccc43)c(C)n2)cc1` gave UPR XBP1 act 7.2, CHOP UPR activ 2.6, Mdm2 MdmX PPI -16.5, Dynein transport -0.25, Beta2AR agonist -4.1 and MDM2 E3 inh 3.0.
For CN(C)S(=O)(=O)c1ccc(Cl)c(C(=O)NC2CCCCCCC2)c1 the results were UPR XBP1 act -3.7, CHOP UPR activ -2.0, Mdm2 MdmX PPI 32.0 and Beta2AR agonist -8.7.
For CC(C)CC(=O)NC(c1cccs1)c1ccc2cccnc2c1O (centres undefined) the results were UPR XBP1 act -0.1, CHOP UPR activ 5.2, Mdm2 MdmX PPI 71.5*, Dynein transport 0.762, Beta2AR agonist 6.8, MDM2 E3 inh -1.9, Mdm2-MdmX conf 84.7* and Full FLuc ctr 25.3.
CC(O)/C=C/c1ccc2ccccc2n1 (centres undefined) was read as UPR XBP1 act -0.6, CHOP UPR activ 2.2, Mdm2 MdmX PPI 59.8*, Dynein transport -1.15, Beta2AR agonist 1.0, MDM2 E3 inh -13.1 and Mdm2-MdmX conf 22.2.
`Cc1ccc2cc3c(N)c(C(=O)N4CCOCC4)sc3nc2c1` gave UPR XBP1 act 0.3, CHOP UPR activ 3.9, Mdm2 MdmX PPI -19.5, Dynein transport -0.659, Beta2AR agonist -1.0 and MDM2 E3 inh -16.1.
`CS(=O)(=O)N(CC(=O)Nc1ccccc1Br)Cc1ccccc1` gave UPR XBP1 act 0.3, CHOP UPR activ 2.6, Mdm2 MdmX PPI 20.6 and Beta2AR agonist 4.5.
For O=C1Cc2cc(NS(=O)(=O)c3ccc([N+](=O)[O-])cc3)cc3c2N1CCC3 the results were UPR XBP1 act -3.0, CHOP UPR activ -0.5, Mdm2 MdmX PPI 18.8 and Beta2AR agonist 6.6.
For CCN(CC)S(=O)(=O)c1ccc(N/N=C/c2ccc(O)cc2O)nc1 the results were UPR XBP1 act 3.5, CHOP UPR activ -2.4, Mdm2 MdmX PPI 64.8*, Dynein transport -1.84, Beta2AR agonist 3.0, MDM2 E3 inh 14.6, Mdm2-MdmX conf 78.5* and Full FLuc ctr 49.9*.
For CCn1c(SCC(=O)NNC(=O)c2ccc(OC)cc2)nnc1C1CC1 the results were UPR XBP1 act 3.1, CHOP UPR activ 1.0, Mdm2 MdmX PPI -21.1 and Beta2AR agonist -7.5.
For CCCCN(CCCC)CCNC(=O)c1cn(CC)c2ccc(S(=O)(=O)N3CCc4ccccc4C3)cc2c1=O the results were UPR XBP1 act -1.2, CHOP UPR activ 1.4, Mdm2 MdmX PPI 71.9*, Beta2AR agonist 26.4 and Mdm2-MdmX conf 23.9.
Cc1ccccc1S(=O)(=O)Cc1ccc(C(=O)N2CCN(c3cccc(C)c3C)CC2)o1 was read as UPR XBP1 act 3.4, CHOP UPR activ -2.3, Mdm2 MdmX PPI 57.1*, Dynein transport 0.0718, Beta2AR agonist 17.3, MDM2 E3 inh -25.4, Mdm2-MdmX conf 68.2* and Full FLuc ctr 50.0*.
O=c1oc2cc(O)c(Cl)cc2c2ccccc12 was read as UPR XBP1 act 0.0, CHOP UPR activ 0.9, Mdm2 MdmX PPI 3.5, Dynein transport 1.05, Beta2AR agonist 1.4 and MDM2 E3 inh -10.5.
Screening CC(C)(C)c1ccc(C(=O)NCCOc2ccccc2)cc1 returned UPR XBP1 act -9.3, CHOP UPR activ -4.3, Mdm2 MdmX PPI 43.4 and Beta2AR agonist 10.2.

Assay outcomes as filed in PubChem BioAssay.
